According to the array DNA melting data of Ke et al. (doi:10.1101/2024.01.08.574731):

Columns and labels:
[1] = folding enthalpy; higher = less favourable; fluorescence melt of hairpins on a sequencing array, two-state fit; settings: sodium 0.088 M
Outline: (§1)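 Two-state fits, bootstrapped, provided melting temperature and folding enthalpy from Cy3 fluorescence normalised to pre-quench Cy3 and to control constructs. Library hairpins with annealed Cy3 and quencher oligos were imaged on a sequenced MiSeq flow cell in 50 mM Na-HEPES pH 8.0, 25 mM NaCl, at 2.5 °C intervals up to 60 °C. Four replicates were combined with inverse-variance weighting. A 9.35 °C upward shift was applied to fitted temperatures to match UV melts.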

[2] = melting temperature; fluorescence melt of hairpins on a sequencing array, two-state fit, raised by 9.35 °C to match UV melts; settings: sodium 0.088 M
Outline: as §1

| Sequence | folding enthalpy [1] | Tm [2] |
| --- | --- | --- |
| GTTCTGGAAACAGAAC ((((((....)))))) | -37.2 kcal/mol | 53.4 °C |
| GCGCTCGAAAGAGTCGC ((((((....))).))) | -30.6 kcal/mol | 57.7 °C |
| GGAGCCGAAAGGCTTCC ((((((....))).))) | -14.6 kcal/mol | 60.3 °C |
| GAATCTGGAAACAGATCC (.(((((....))))).) | -17.1 kcal/mol | 33.1 °C |
| CGCGGAATAATCCGCG ((((((....)))))) | -34.7 kcal/mol | 67.7 °C |
| GAGGCCGAAAGGCACCTC ((((((....)))..))) | -8.77 kcal/mol | 40 °C |
| GATCTTAGCAAGATC ((((((...)))))) | -31.9 kcal/mol | 46.2 °C |
| GCGGCTAACCGC ((((....)))) | -26.2 kcal/mol | 56.5 °C |
| GGGTGCGAAAGCAACCCC ((((((....)))..))) | -12.4 kcal/mol | 66.6 °C |
| GTGTCCGGAAACGGGTAC ((..(((....)))..)) | -20 kcal/mol | 42.4 °C |
| GCACGGGGAAACCTGTGC ((((.((....)).)))) | -37.7 kcal/mol | 58.6 °C |
| GATTTGAAAAAATC (((((....))))) | -13.9 kcal/mol | 34 °C |
| GCGTCCGGAAACGGACAC (.(((((....))))).) | -11.2 kcal/mol | 51 °C |
| GATCCCAACAGGGATC ((((((....)))))) | -36 kcal/mol | 62.4 °C |
| GCAACGGGAAACCGCTGC (((.(((....))).))) | -44 kcal/mol | 51.5 °C |
| GCGTTTCACGC ((((...)))) | -34.8 kcal/mol | 59.1 °C |
| GCGTAGGGAAACCCACGC ((((.((....)).)))) | -37.3 kcal/mol | 54.3 °C |
| GGACACCGAAAGGTTCC (((.(((....)))))) | -25.6 kcal/mol | 48.6 °C |
| GTCCGCCGAAAGGCTGAC (((.(((....))).))) | -21.9 kcal/mol | 57.3 °C |
| GTTCGTGGAAACACAAAC (((.(((....))).))) | -22.1 kcal/mol | 34 °C |
| GTGGCAACGAAAGTTCAC (((..(((....)))))) | -7.15 kcal/mol | 27.8 °C |
| GGCCCAGGAAACTAGGCC ((((.((....)).)))) | -30.3 kcal/mol | 48.1 °C |
| GATCGTACATACGATC ((((((....)))))) | -41.2 kcal/mol | 54.9 °C |
| GATCGCGTGTGCGATC ((((((....)))))) | -29.3 kcal/mol | 68.5 °C |

| Sequence | folding enthalpy [1] | Tm [2] |
| --- | --- | --- |
| GGAGCGGCGAAAGCCTCC (((..(((....)))))) | -13.8 kcal/mol | 39.5 °C |
| GTTTAGGCGAAAGCCAAC (((..(((....)))))) | -10.1 kcal/mol | 33.3 °C |
| GCCTCGCGAAAGCATGGC (((..((....))..))) | -18.4 kcal/mol | 53.3 °C |
| GAAGGCGAAAGCCGATTC ((((((....)))..))) | -14.7 kcal/mol | 57.8 °C |
| GTACAGGGAAACCCGTAC ((((.((....)).)))) | -24.8 kcal/mol | 43.4 °C |
| GGTACCGAAAGGTAGACC ((((((....)))..))) | -13.2 kcal/mol | 41 °C |
| CGTAAGAAATTACG (((((....))))) | -15.7 kcal/mol | 38.4 °C |
| GGGCATGGAAACGTGCTC (.(((.(....).))).) | -20.8 kcal/mol | 45 °C |
| GGGGGCGGAAACGCTCCC (((.(((....))).))) | -32.6 kcal/mol | 67.6 °C |
| GTGTGACGAAAGTCTCAC (((.(((....))).))) | -31.9 kcal/mol | 55.9 °C |
| CGTGAGCGGAAACGCACG (((..(((....)))))) | -22.2 kcal/mol | 45.9 °C |
| GCGACGCGAAAGCGCGGC ((..(((....)))..)) | -13.1 kcal/mol | 55.7 °C |
| GATCTCTTGAGAGATC ((((((....)))))) | -32.4 kcal/mol | 53.8 °C |
| GATCTAGGCGTAGATC ((((((....)))))) | -32.4 kcal/mol | 45.4 °C |
| GTCTATGCGAAAGCAGAC (((..(((....)))))) | -16.9 kcal/mol | 42.1 °C |
| GCGGACGAAAGTCCCCGC ((((((....)))..))) | -12.7 kcal/mol | 45.8 °C |
| GATCGAGAGTCGATC ((((((...)))))) | -29.7 kcal/mol | 49.4 °C |
| GATCAACCGGTTGATC ((((((....)))))) | -53.5 kcal/mol | 55.9 °C |
| GCAGAGCGAAAGCCCAGC ((.(.((....)).).)) | -12.2 kcal/mol | 33 °C |
| GATCGTGTGCACGATC ((((((....)))))) | -39.3 kcal/mol | 59.9 °C |
| GTAGAGCCGAAAGGCTAC (((..(((....)))))) | -10.5 kcal/mol | 34.6 °C |
| GTTGTTGAAAAACAAC ((((((....)))))) | -38.2 kcal/mol | 51.9 °C |
| GCAGCGCGAAAGCACCGC ((.(.((....)).).)) | -21.5 kcal/mol | 41.3 °C |
| GATCGGAAGGCCGATC ((((((....)))))) | -35.7 kcal/mol | 53.9 °C |

| Sequence | folding enthalpy [1] | Tm [2] |
| --- | --- | --- |
| GATCACCTTCGTGATC ((((((....)))))) | -48.5 kcal/mol | 56.7 °C |
| GCGATTCCGAAAGGACGC (((..(((....)))))) | -26.3 kcal/mol | 46 °C |
| GGATGCGAAAGCAATTCC ((((((....)))..))) | -16.1 kcal/mol | 36.7 °C |
| GGGGAACGAAAGTTACCC (((.(((....))).))) | -47.9 kcal/mol | 60.6 °C |
| GTCATTGGAAACAATGGC (.(((((....))))).) | -28.6 kcal/mol | 47.6 °C |
| GAAATGCGAAAGCACTTC (((.(((....))).))) | -17.1 kcal/mol | 40.7 °C |
| GGCCGACGAAAGTCAGCC (((.(((....))).))) | -35.5 kcal/mol | 59.4 °C |
| GTACTGGGAAACTGGTAC ((((..(....)..)))) | -24.5 kcal/mol | 36.5 °C |
| GCGTACGAACGC ((((....)))) | -23.9 kcal/mol | 51.5 °C |
| GATCGAACTCTCGATC ((((((....)))))) | -35.6 kcal/mol | 49.7 °C |
| CGTTTCCGGAAACGGACG (((..(((....)))))) | -17.1 kcal/mol | 49.3 °C |
| GGGGAATCGAAAGATCCC (((..(((....)))))) | -22.5 kcal/mol | 49.1 °C |
| GCCGGCGAAAGCCGCGGC ((((((....)))..))) | -11.9 kcal/mol | 65.3 °C |
| GCAAGAGGAAACTCTCGC ((.((((....)))).)) | -25.6 kcal/mol | 37.6 °C |
| GCCCTGCGAAAGCGTGGC (((..((....))..))) | -21.1 kcal/mol | 55.6 °C |
| GTCAAGGCGAAAGCCGAC (((..(((....)))))) | -10.2 kcal/mol | 48.1 °C |
| GCGTCCGGACGC ((((....)))) | -40.9 kcal/mol | 60.3 °C |
| GGTGCGACGAAAGTCACC (((..(((....)))))) | -16.5 kcal/mol | 42.5 °C |
| GCTCCATCGAAAGATAGC (((..(((....)))))) | -10.7 kcal/mol | 24.6 °C |
| GCTGGCGGAAACGTCGGC ((.(.((....)).).)) | -38.7 kcal/mol | 53.1 °C |
| GATCACAAGGGTGATC ((((((....)))))) | -36.4 kcal/mol | 55.9 °C |
| GCGTATAAACGC ((((....)))) | -19.7 kcal/mol | 50.4 °C |
